ChEMBL document CHEMBL2331324, “Synthesis and biological evaluation of guanidino analogues of roscovitine” (Eur J Med Chem, 2013)

Key:
[1] = target: Homeodomain-interacting protein kinase 2 (Homo sapiens) (UniProt Q9H2X6); test: Inhibition of recombinant HIPK2 (unknown origin) assessed as residual activity using [gamma-33P]ATP as substrate at 1 uM
In short: (§1)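 Recombinant kinase panel screened at 1 µM in duplicate. Reactions started with [γ-33P]ATP (800 cpm/pmol) at 5, 20 or 50 µM, chosen to sit at or below each enzyme's ATP Km. Stopped with phosphoric acid and spotted onto P81 filters. Result given as residual kinase activity.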

[2] = target: Cyclin-dependent kinase 2/cyclin E1 (Homo sapiens, UniProt P24941); test: Inhibition of recombinant CDK2/cyclin E (unknown origin) using histone H1 as substrate in presence of [gamma-33P]ATP; type: protein-complex assay
[3] = target: Mitogen-activated protein kinase kinase kinase 5 (Homo sapiens) (UniProt Q99683); test: Inhibition of recombinant ASK1 (unknown origin) assessed as residual activity using [gamma-33P]ATP as substrate at 1 uM; in short: as §1
[4] = target: Ribosomal protein S6 kinase alpha-3 (Homo sapiens) (UniProt P51812); test: Inhibition of recombinant RSK2 (unknown origin) assessed as residual activity using [gamma-33P]ATP as substrate at 1 uM
In short: (§2)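 Kinase panel screen with each compound at 1 µM, in duplicate. Reactions were started with [γ-33P]ATP (800 cpm/pmol) at 5, 20 or 50 µM, chosen per enzyme to be at or below its ATP Km. Reactions were stopped with phosphoric acid and spotted onto P81 filters. Results are given as residual kinase activity.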

[5] = target: Fibroblast growth factor receptor 1 (Homo sapiens) (UniProt P11362); test: Inhibition of recombinant FGF-R1 (unknown origin) assessed as residual activity using [gamma-33P]ATP as substrate at 1 uM; in short: as §1
[6] = target: Mitogen-activated protein kinase kinase kinase 7 (Homo sapiens) (UniProt O43318); test: Inhibition of recombinant TAK1 (unknown origin) assessed as residual activity using [gamma-33P]ATP as substrate at 1 uM; in short: as §2
Homo sapiens = organism: Homo sapiens; test: Inhibition of recombinant PKA (unknown origin) assessed as residual activity using [gamma-33P]ATP as substrate at 1 uM
In short: (§3)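 Selectivity panel run under previously published conditions. Screened at 1 μM in duplicate. Reactions started with [γ-33P]ATP (800 cpm/pmol) at 5, 20 or 50 μM, chosen to be at or below each enzyme's ATP Km. Stopped with phosphoric acid, spotted onto P81 filters. Result expressed as residual kinase activity.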

[7] = target: Mitogen-activated protein kinase 3 (Homo sapiens) (UniProt P27361); test: Inhibition of recombinant ERK1 (unknown origin) assessed as residual activity using [gamma-33P]ATP as substrate at 1 uM; in short: as §1
[8] = target: Serine/threonine-protein kinase OSR1 (Homo sapiens) (UniProt O95747); test: Inhibition of recombinant OSR1 (unknown origin) assessed as residual activity using [gamma-33P]ATP as substrate at 1 uM; in short: as §3
[9] = target: Protein-tyrosine kinase 6 (Homo sapiens) (UniProt Q13882); test: Inhibition of recombinant BRK (unknown origin) assessed as residual activity using [gamma-33P]ATP as substrate at 1 uM; in short: as §1
[10] = target: Interleukin-1 receptor-associated kinase 1 (Homo sapiens) (UniProt P51617); test: Inhibition of recombinant IRAK1 (unknown origin) assessed as residual activity using [gamma-33P]ATP as substrate at 1 uM; in short: as §1
[11] = target: Tyrosine-protein kinase SYK (Homo sapiens) (UniProt P43405); test: Inhibition of recombinant SYK (unknown origin) assessed as residual activity using [gamma-33P]ATP as substrate at 1 uM; in short: as §2
[12] = target: Serine/threonine-protein kinase TAO1 (Homo sapiens) (UniProt Q7L7X3); test: Inhibition of recombinant TAO1 (unknown origin) assessed as residual activity using [gamma-33P]ATP as substrate at 1 uM; in short: as §2
[13] = target: Serine/threonine-protein kinase pim-2 (Homo sapiens) (UniProt Q9P1W9); test: Inhibition of recombinant PIM2 (unknown origin) assessed as residual activity using [gamma-33P]ATP as substrate at 1 uM; in short: as §3
[14] = target: SRSF protein kinase 1 (Homo sapiens) (UniProt Q96SB4); test: Inhibition of recombinant SRPK1 (unknown origin) assessed as residual activity using [gamma-33P]ATP as substrate at 1 uM; in short: as §2
[15] = target: Serine/threonine-protein kinase tousled-like 1 (Homo sapiens) (UniProt Q9UKI8); test: Inhibition of recombinant TLK1 (unknown origin) assessed as residual activity using [gamma-33P]ATP as substrate at 1 uM; in short: as §2
[16] = target: Dual specificity protein kinase TTK (Homo sapiens) (UniProt P33981); test: Inhibition of recombinant TTK (unknown origin) assessed as residual activity using [gamma-33P]ATP as substrate at 1 uM; in short: as §2
[17] = target: Ribosomal protein S6 kinase beta-1 (Homo sapiens) (UniProt P23443); test: Inhibition of recombinant S6K1 (unknown origin) assessed as residual activity using [gamma-33P]ATP as substrate at 1 uM; in short: as §2
[18] = target: Mitogen-activated protein kinase 11 (Homo sapiens) (UniProt Q15759); test: Inhibition of recombinant p38 MAPKbeta (unknown origin) assessed as residual activity using [gamma-33P]ATP as substrate at 1 uM; in short: as §2
[19] = target: Aurora kinase A/B (Homo sapiens) (UniProt Q96GD4+O14965); test: Activity at Aurora kinase A/B in human MCF7 cells assessed as histone H3 phosphorylation at Ser10 at 100 uM after 24 hrs by flow cytometry relative to untreated control; type: cell-based
In short: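 Flow cytometry on MCF7 cells exposed 24 h to 100 µM. About one million cells fixed in 90% methanol, rehydrated, and labelled with primary antibody to pH3 Ser10, then an Alexa Fluor 488 secondary. Alexa read at 488/525 nm (ex/em). The value is the fraction of pH3-positive cells in treated cultures divided by that in untreated control.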

[20] = target: Insulin receptor (Homo sapiens) (UniProt P06213); test: Inhibition of recombinant IR (unknown origin) assessed as residual activity using [gamma-33P]ATP as substrate at 1 uM; in short: as §1
[21] = target: Serine/threonine-protein kinase Nek2 (Homo sapiens) (UniProt P51955); test: Inhibition of recombinant NEK2a (unknown origin) assessed as residual activity using [gamma-33P]ATP as substrate at 1 uM; in short: as §3
[22] = target: Mitogen-activated protein kinase 8 (Homo sapiens) (UniProt P45983); test: Inhibition of recombinant JNK1 (unknown origin) assessed as residual activity using [gamma-33P]ATP as substrate at 1 uM; in short: as §3
[23] = target: Serine/threonine-protein kinase N2 (Homo sapiens) (UniProt Q16513); test: Inhibition of recombinant PRK2 (unknown origin) assessed as residual activity using [gamma-33P]ATP as substrate at 1 uM; in short: as §3
[24] = target: Mitogen-activated protein kinase kinase kinase 11 (Homo sapiens) (UniProt Q16584); test: Inhibition of recombinant MLK3 (unknown origin) assessed as residual activity using [gamma-33P]ATP as substrate at 1 uM; in short: as §3
[25] = target: Eukaryotic elongation factor 2 kinase (Homo sapiens) (UniProt O00418); test: Inhibition of recombinant EF2K (unknown origin) assessed as residual activity using [gamma-33P]ATP as substrate at 1 uM; in short: as §1

Sequence of Mitogen-activated protein kinase 11 (Homo sapiens) (Q15759 whole entry): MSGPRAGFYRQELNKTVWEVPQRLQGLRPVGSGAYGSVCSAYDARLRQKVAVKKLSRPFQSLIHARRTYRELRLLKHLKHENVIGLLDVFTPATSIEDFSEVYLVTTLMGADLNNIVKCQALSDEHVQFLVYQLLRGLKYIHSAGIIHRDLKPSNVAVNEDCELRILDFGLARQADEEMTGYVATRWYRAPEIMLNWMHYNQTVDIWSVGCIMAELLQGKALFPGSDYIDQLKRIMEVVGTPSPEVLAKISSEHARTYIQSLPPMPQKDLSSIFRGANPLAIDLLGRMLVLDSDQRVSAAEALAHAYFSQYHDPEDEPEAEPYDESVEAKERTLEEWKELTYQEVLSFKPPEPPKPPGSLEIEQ
Sequence of Serine/threonine-protein kinase TAO1 (Homo sapiens) (Q7L7X3 whole entry): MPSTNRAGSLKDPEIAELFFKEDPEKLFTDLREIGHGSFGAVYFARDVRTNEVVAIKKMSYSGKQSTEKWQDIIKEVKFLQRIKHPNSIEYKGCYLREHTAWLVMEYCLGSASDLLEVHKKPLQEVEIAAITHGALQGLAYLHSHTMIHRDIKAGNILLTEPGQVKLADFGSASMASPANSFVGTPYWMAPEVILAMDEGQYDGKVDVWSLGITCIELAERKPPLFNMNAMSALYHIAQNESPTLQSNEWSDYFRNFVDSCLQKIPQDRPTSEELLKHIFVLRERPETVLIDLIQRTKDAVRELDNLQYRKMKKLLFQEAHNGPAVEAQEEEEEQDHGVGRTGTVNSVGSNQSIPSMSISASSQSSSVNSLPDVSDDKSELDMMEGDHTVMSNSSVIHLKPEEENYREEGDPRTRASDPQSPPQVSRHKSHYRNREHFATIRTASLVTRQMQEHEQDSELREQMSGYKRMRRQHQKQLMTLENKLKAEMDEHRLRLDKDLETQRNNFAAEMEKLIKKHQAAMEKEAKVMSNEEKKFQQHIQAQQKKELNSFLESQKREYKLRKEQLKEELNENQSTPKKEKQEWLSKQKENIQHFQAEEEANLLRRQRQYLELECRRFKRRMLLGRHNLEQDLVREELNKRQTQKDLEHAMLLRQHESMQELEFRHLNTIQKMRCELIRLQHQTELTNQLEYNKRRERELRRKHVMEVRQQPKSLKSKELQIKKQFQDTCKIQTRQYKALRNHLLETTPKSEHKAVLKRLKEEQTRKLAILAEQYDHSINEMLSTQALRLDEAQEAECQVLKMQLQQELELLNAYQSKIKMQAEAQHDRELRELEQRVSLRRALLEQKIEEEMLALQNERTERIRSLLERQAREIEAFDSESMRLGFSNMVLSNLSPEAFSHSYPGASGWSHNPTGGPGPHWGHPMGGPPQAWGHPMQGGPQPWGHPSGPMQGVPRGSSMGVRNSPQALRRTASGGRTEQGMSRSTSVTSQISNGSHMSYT
Sequence of Ribosomal protein S6 kinase alpha-3 (Homo sapiens) (P51812 whole entry): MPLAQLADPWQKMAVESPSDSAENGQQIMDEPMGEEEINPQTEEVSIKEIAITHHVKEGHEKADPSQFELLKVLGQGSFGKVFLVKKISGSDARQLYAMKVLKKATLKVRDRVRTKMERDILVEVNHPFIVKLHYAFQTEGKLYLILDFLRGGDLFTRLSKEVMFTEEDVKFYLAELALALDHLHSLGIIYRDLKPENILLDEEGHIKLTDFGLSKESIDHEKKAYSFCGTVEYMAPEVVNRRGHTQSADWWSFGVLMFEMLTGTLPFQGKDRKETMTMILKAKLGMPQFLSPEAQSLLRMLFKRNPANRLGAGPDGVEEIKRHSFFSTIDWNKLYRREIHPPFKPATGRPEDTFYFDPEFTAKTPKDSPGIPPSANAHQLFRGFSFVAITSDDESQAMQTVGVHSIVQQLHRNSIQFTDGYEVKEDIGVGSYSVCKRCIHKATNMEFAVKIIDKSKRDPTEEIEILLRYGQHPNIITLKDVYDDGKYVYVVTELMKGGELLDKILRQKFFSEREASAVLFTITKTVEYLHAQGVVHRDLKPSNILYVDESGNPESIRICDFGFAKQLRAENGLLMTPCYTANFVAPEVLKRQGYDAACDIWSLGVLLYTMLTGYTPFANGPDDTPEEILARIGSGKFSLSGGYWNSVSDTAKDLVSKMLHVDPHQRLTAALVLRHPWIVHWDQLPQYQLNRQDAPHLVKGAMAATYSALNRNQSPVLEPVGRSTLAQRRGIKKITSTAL
Sequence of Aurora kinase A/B (Homo sapiens) (O14965 whole entry, looked up): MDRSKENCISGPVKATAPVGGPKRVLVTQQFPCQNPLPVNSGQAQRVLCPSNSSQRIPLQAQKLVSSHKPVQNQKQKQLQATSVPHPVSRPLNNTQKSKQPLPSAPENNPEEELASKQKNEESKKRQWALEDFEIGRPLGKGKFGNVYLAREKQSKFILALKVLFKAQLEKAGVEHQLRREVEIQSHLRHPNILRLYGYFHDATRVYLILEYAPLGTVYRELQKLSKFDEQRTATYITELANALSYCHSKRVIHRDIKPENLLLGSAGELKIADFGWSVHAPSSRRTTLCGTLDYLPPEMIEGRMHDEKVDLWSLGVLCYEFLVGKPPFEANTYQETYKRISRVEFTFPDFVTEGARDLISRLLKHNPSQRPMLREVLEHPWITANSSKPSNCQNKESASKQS
Sequence of Aurora kinase A/B (Homo sapiens) (Q96GD4 whole entry, looked up): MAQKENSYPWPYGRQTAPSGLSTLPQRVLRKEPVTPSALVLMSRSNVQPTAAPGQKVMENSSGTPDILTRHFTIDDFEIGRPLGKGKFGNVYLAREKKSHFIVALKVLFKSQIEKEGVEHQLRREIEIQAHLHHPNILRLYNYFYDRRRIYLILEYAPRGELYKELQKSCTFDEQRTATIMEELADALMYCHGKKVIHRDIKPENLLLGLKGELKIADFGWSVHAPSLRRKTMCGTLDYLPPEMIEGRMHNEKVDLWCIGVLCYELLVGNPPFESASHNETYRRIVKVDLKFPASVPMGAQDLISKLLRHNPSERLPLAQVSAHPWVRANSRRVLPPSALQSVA
Sequence of Mitogen-activated protein kinase kinase kinase 11 (Homo sapiens) (Q16584 whole entry, looked up): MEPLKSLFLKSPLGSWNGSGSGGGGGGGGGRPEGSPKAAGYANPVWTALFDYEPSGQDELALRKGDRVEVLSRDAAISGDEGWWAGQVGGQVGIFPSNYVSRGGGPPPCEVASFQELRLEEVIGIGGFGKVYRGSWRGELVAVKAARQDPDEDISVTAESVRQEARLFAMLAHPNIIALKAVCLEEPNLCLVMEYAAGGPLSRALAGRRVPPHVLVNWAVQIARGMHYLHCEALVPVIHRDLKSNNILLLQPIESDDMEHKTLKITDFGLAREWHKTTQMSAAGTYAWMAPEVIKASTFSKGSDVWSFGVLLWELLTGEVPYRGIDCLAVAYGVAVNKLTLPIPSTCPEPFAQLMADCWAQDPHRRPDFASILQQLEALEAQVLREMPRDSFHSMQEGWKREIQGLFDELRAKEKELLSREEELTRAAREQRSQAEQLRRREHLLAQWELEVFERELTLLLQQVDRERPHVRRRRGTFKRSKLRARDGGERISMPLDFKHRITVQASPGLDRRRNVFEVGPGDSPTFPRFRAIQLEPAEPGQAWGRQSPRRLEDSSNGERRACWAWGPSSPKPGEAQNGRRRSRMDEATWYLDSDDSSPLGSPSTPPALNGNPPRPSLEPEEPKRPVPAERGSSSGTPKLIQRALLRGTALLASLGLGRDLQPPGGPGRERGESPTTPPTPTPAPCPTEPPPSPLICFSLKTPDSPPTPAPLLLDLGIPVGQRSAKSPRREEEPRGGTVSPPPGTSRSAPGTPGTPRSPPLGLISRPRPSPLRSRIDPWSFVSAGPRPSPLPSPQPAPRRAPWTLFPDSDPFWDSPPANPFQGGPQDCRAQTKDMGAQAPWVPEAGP
Sequence of Insulin receptor (Homo sapiens) (P06213 28-758 limits assumed): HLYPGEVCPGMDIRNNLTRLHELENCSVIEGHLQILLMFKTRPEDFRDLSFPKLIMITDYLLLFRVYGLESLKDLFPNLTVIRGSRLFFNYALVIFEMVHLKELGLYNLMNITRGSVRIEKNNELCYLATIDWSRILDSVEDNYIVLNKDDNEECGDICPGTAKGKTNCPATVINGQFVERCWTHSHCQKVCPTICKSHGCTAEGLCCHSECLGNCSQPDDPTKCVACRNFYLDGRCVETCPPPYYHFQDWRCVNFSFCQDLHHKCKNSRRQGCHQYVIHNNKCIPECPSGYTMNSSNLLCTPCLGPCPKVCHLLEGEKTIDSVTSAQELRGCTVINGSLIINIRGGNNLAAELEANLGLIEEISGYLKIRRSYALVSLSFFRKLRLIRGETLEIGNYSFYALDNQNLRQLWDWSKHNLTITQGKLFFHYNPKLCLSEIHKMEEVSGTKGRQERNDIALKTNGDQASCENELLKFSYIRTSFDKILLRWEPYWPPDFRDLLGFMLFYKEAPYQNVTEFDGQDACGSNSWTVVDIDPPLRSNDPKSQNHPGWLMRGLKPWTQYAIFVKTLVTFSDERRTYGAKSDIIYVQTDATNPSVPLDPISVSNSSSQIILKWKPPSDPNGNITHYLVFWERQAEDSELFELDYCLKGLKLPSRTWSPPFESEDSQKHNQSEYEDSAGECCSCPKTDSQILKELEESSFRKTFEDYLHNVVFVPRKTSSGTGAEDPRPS
Sequence of Insulin receptor (Homo sapiens) (P06213 763-1382 limits assumed): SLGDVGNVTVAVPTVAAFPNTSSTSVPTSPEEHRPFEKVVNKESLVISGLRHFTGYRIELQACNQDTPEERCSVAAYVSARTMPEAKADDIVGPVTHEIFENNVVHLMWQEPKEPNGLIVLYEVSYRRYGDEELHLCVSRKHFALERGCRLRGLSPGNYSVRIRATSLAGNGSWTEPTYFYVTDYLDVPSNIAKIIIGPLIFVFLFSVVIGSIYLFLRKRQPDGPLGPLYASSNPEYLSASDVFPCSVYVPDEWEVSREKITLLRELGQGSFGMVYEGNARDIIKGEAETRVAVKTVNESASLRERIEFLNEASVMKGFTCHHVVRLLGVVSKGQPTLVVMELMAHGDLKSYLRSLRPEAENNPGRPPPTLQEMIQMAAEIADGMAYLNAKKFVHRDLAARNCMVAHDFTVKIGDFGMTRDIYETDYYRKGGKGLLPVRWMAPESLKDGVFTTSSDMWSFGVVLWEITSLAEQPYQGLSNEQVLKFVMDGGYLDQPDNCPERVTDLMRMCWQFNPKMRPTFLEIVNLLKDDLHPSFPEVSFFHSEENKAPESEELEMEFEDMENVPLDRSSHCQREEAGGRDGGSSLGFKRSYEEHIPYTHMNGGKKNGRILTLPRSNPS

Row | SMILES | Activity [1] | IC50 [2] | Activity [3] | Activity [4] | Activity [5] | Activity [6] | Activity (Homo sapiens) | Activity [7] | Activity [8] | Activity [9] | Activity [10] | Activity [11] | Activity [12] | Activity [13] | Activity [14] | Activity [15] | Activity [16] | Activity [17] | Activity [18] | Ratio [19] | further results
1 | CC[C@H](CO)Nc1nc(NC(=N)N)c2ncn(C(C)C)c2n1 | 8% | 0.14 µM | 100% | 35% | 4% | 7% | 90% | 50% | 16% | 50% | 26% | 58% | 9% | 88% | 22% | 9% | 40% | 49% | 64% | 0.08 | Activity [20]: 5%; Activity [21]: 73%; Activity [22]: 88%; Activity [23]: 85%; Activity [24]: 37%; Activity [25]: 94%
2 | CC[C@@H](CO)Nc1nc(NC(=N)N)c2ncn(C(C)C)c2n1 | 6% | 0.037 µM | 81% | 71% | 5% | 13% | 83% | 28% | 16% | 44% | 17% | 50% | 9% | 91% | 14% | 9% | 32% | 36% | 66% | 0.09 | Activity [20]: 3%; Activity [21]: 57%; Activity [22]: 78%; Activity [23]: 84%; Activity [24]: 37%; Activity [25]: 94%
